Assays:
[1] = lowest concentration at which glucose utilized was greater than or equal to 140% of control value tested in a glucose utilization L6 myocyte in vitro assay; format: functional, Rattus norvegicus
Summary of the method: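 Differentiated rat L6 myotubes (day 11 or 13 after plating) exposed 20 h to compound in serum-free DMEM with 15 mM glucose and 1% final DMSO. Tested in quadruplicate at 3, 10, 30, 100, 300 µM. Glucose left in the medium read by glucose oxidase. Value is the lowest concentration giving at least 40% more utilization than control.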

[2] = test system: Mus musculus; assay: compound was tested in vivo for lower blood glucose levels in diabetic obese ob/ob mice by measuring postprandial blood glucose level on day 3 after 2 hours at 200 uM/kg oral dose; format: functional
Summary of the method: (§1)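 Adult male C57BL ob/ob mice, fed, grouped (6/group) and matched for blood glucose on day 0; mice under 150 mg/dL excluded. Oral dosing in the morning on days 1-3, vehicle 0.5% CMC with 0.2% Tween-80. Significance versus vehicle.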

[3] = test system: Mus musculus; assay: compound was tested in vivo for lower blood glucose levels in diabetic obese ob/ob mice by measuring postprandial blood glucose level on day 3 after 4 hours at 200 uM/kg oral dose; format: functional; summary of the method: as §1
[4] = test system: Mus musculus; assay: compound was tested in vivo for lower blood glucose levels in diabetic obese ob/ob mice by measuring postprandial blood glucose level on day 3 after 8 hours at 200 uM/kg oral dose; format: functional; summary of the method: as §1
[5] = test system: Mus musculus; assay: compound was tested in vivo for lower blood glucose levels in diabetic obese ob/ob mice by measuring postprandial blood glucose level on day1 after 2 hours at 200 uM/kg oral dose; format: functional; summary of the method: as §1
[6] = test system: Mus musculus; assay: compound was tested in vivo for lower blood glucose levels in diabetic obese ob/ob mice by measuring postprandial blood glucose level on day1 after 4 hours at 200 uM/kg oral dose; format: functional; summary of the method: as §1
[7] = compound was tested in vivo for lower blood glucose levels in diabetic obese ob/ob mice by measuring postprandial blood glucose level on day1 after 2 hours at 15.86 uM/kg oral dose.; format: functional, Mus musculus; summary of the method: as §1
[8] = compound was tested in vivo for lower blood glucose levels in diabetic obese ob/ob mice by measuring postprandial blood glucose level on day1 after 4 hours at 15.86 uM/kg oral dose.; format: functional, Mus musculus; summary of the method: as §1
[9] = test system: Mus musculus; assay: In vivo lowering of blood glucose levels in diabetic obese ob/ob mice, measuring postprandial blood glucose level on day 3 after 2 hours at 300 uM/kg oral dose; format: functional; summary of the method: as §1
[10] = test system: Mus musculus; assay: In vivo lowering of blood glucose levels in diabetic obese ob/ob mice by measuring postprandial blood glucose level on day 3 after 4 hours at 300 uM/kg oral dose; format: functional; summary of the method: as §1
[11] = test system: Mus musculus; assay: In vivo lowering of blood glucose levels in diabetic obese ob/ob mice by measuring postprandial blood glucose level on day 3 after 8 hours at 300 uM/kg oral dose; format: functional; summary of the method: as §1
[12] = test system: Mus musculus; assay: compound was tested in vivo for lower blood glucose levels in diabetic obese ob/ob mice by measuring postprandial blood glucose level on day1 after 4 hours at 300 uM/kg oral dose *p < 0.05; format: functional; summary of the method: as §1
[13] = test system: Mus musculus; assay: In vivo lowering of blood glucose levels in diabetic obese ob/ob mice, measuring postprandial blood glucose level on day1 after 2 hours at 300 uM/kg oral dose; format: functional; summary of the method: as §1
[14] = test system: Mus musculus; assay: In vivo lowering of blood glucose levels in diabetic obese ob/ob mice by measuring postprandial blood glucose level on day1 after 4 hours at 300 uM/kg oral dose; format: functional; summary of the method: as §1

SMILES	Lowest effective concentration for glucose utilization ≥140% of control [1] [µM]	Efficacy [2] [%]	Efficacy [3] [%]	Efficacy [4] [%]	Efficacy [5] [%]	Efficacy [6] [%]	Efficacy [7] [%]	Efficacy [8] [%]	Efficacy [9] [%]	Efficacy [10] [%]	Efficacy [11] [%]	Efficacy [12] [%]	Efficacy [13] [%]	Efficacy [14] [%]
O=C1CC[C@]2(c3ccc(Cl)cc3)O[C@H](COc3ccc(Cl)cc3)CN12	30	14	-15	-26	31	46	–	–	–	–	–	–	–	–
CC(C)C(N)C(=O)NC(C(=O)O)C(O)[C@H]1CN2C(=O)C[C@@H]2O1 (stereo not given in full)	10	–	–	–	–	–	63	63	–	–	–	–	–	–
OCc1cc(-c2ccc(C(F)(F)F)cc2)no1	100	–	–	–	–	–	–	–	6	48	50	52	14	–
CS(=O)(=O)N1C[C@@H](COc2ccc(Cl)cc2)O[C@@H]1c1ccc(Cl)cc1	30	–	–	–	–	–	–	–	11	55	22	–	-10	18
O=C1CC[C@]2(c3ccc4oc5ccccc5c4c3)O[C@H](COc3ccc(Cl)cc3)CN12	30	–	–	–	–	–	–	–	8	16	7	–	-25	-43
O=C1C[C@@H]2O[C@@H](CO)CN12	30	53	23	44	66	86	–	–	–	–	–	–	–	–
CC(C)C(=O)N1C[C@H](COc2ccc(Cl)cc2)O[C@@H]1c1ccc(Cl)c(Cl)c1	30	–	–	–	–	–	–	–	20	24	6	–	32	21
O=C1CCC[C@]2(c3ccc(Oc4ccccc4)cc3)OCCN12	30	–	–	–	–	–	–	–	45	50	3	–	25	29

From ChEMBL document CHEMBL1131263, “Substituted tetrahydropyrrolo[2,1-b]oxazol-5(6H)-ones and tetrahydropyrrolo[2,1-b]thiazol-5(6H)-ones as hypoglycemic agents” (1998)
